# Test results: ChEMBL document CHEMBL2021768, “Syntheses of [12]aneN₃-oligopeptide conjugates as effective DNA condensation agents” (Bioorg Med Chem, 2012)
# Calls of active or inactive are those of the source. The rule behind the calls is not given here. Residues, ends and D or L forms follow the SMILES beside them.
# How the values were obtained:
# Nucleic Acid [1] = experiment: Induction of Escherichia coli pUC18 DNA condensation assessed as retardation of DNA migration at 500 uM after 1 hr by agarose gel electrophoresis; type: nucleic-acid assay
# How it was run: (§1)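 Supercoiled pUC18 plasmid treated with conjugate in Tris–HCl (50 mM, pH 7.4), then incubated 1 h at 37 °C. Agarose gel electrophoresis compared with a DNA-alone lane. Retardation was judged by loss of supercoiled DNA migration.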
# Nucleic Acid [2] = experiment: Induction of Escherichia coli pUC18 condensation assessed as retardation of DNA migration at 250 uM after 1 hr by agarose gel electrophoresis; type: nucleic-acid assay; how it was run: as §1
# [3] = Cytotoxicity against human HepG2 cells assessed as cell viability at 250 uM after 24 hrs by MTT assay; type: cell-based; conditions: read-out: Activity
# How it was run: (§2)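 MTT assay. HepG2 grown in DMEM with 15% FBS, T98G in MEM with 10% FBS, 37 °C, 5% CO2. Cells seeded at 5 × 10⁵ per well and cultured 24 h, then exposed to compound for 24 h. MTT (5 mg/mL stock) added for 4 h, formazan dissolved in DMSO, absorbance read at 490 nm. Viability taken relative to controls from four parallel tests.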
# Nucleic Acid [4] = experiment: Binding affinity to calf thymus DNA assessed as fluorescence quenching after 1 min by ethidium bromide displacement assay; type: nucleic-acid assay; conditions: Bos taurus
# How it was run: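 Calf thymus DNA (100 μM) pretreated with ethidium bromide (10 μM), then conjugate added. Tris buffer (50 mM, pH 7.4), room temperature. Incubated 1 min before reading fluorescence, excitation 537 nm. Apparent binding constant (K_app) derived from the quenching curve.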
# [5] = Cytotoxicity against human T98G cells assessed as cell viability at 250 uM after 24 hrs by MTT assay; type: cell-based; conditions: read-out: Activity; how it was run: as §2
# Nucleic Acid [6] = experiment: Induction of Escherichia coli pUC18 condensation assessed as retardation of DNA migration at 220 uM after 1 hr by agarose gel electrophoresis in presence of 50 to 400 mM NaCl; type: nucleic-acid assay
# Nucleic Acid [7] = experiment: Reversible Escherichia coli pUC18 condensation assessed as DNA migration at 250 uM after 1 hr by agarose gel electrophoresis in presence of 200 mM NaCl; type: nucleic-acid assay
# Nucleic Acid [8] = experiment: Induction of Escherichia coli pUC18 condensation assessed as diameters of DNA nanoparticles at 250 uM after 1 hr by atomic force microscopy; type: nucleic-acid assay
# How it was run: (§3)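 pUC18 diluted to 9 μg/mL in Tris (5 mM, pH 7.4) with 1 mM MgCl2 plus conjugate, equilibrated 1 h at 37 °C. Sample spotted for 5 min on mica pretreated with 10 mM NiCl2, then rinsed and dried under argon. Imaged in air at room temperature by tapping-mode AFM with Si tips at 1–3 Hz.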
# Nucleic Acid [9] = experiment: Induction of Escherichia coli pUC18 condensation assessed as hydrodynamic diameters of DNA nanoparticles at 50 to 250 uM after 5 mins by dynamic laser light scattering analysis; type: nucleic-acid assay
# How it was run: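 pUC18 DNA at 9 μg/mL in Tris buffer (50 mM, pH 7.4) with conjugate, left 5 min at room temperature. Dynamic light scattering at 90° and 25 °C. Ten runs per solution, averaged and reported as mean ± S.D.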
# Nucleic Acid [10] = experiment: Induction of Escherichia coli pUC18 condensation assessed as retardation of DNA migration at 150 uM after 1 hr by agarose gel electrophoresis in presence of 50 to 400 mM NaCl; type: nucleic-acid assay
# Nucleic Acid [11] = experiment: Induction of Escherichia coli pUC18 condensation assessed as retardation of DNA migration at 200 uM after 1 hr by agarose gel electrophoresis; type: nucleic-acid assay; how it was run: as §1
# Nucleic Acid [12] = experiment: Induction of Escherichia coli pUC18 condensation assessed as diameters of DNA nanoparticles at 150 uM after 1 hr by atomic force microscopy; type: nucleic-acid assay; how it was run: as §3
# Nucleic Acid [13] = experiment: Reversible Escherichia coli pUC18 condensation assessed as DNA migration at 150 uM after 1 hr by agarose gel electrophoresis in presence of 200 mM NaCl; type: nucleic-acid assay
Compound,Activity (Nucleic Acid [1]),Kapp (Nucleic Acid [4]) [×10⁵ /M],Activity (Nucleic Acid [9]) [nm],"viability at 24 h, 250 µM [3] [%]","viability at 24 h, 250 µM [5] [%]",other results
COC(=O)[C@@H](NC(=O)[C@H](CC(C)C)NC(=O)[C@H](C)NC(=O)[C@H](CC(C)C)NC(=O)[C@H](C)NC(=O)[C@H](CC(C)C)NC(=O)CN1CCCNCCCNCCC1)C(C)C (HELM PEPTIDE1{[O=C(CN1CCCNCCCNCCC1)[*:2]].L.A.L.A.L.V.[CO[*:1]]}$$$$V2.0),inactive,–,–,–,–,–
COC(=O)[C@H](Cc1c[nH]c2ccccc12)NC(=O)[C@H](CC(C)C)NC(=O)[C@H](C)NC(=O)[C@H](CC(C)C)NC(=O)[C@H](C)NC(=O)[C@H](CC(C)C)NC(=O)CN1CCCNCCCNCCC1 (HELM PEPTIDE1{[O=C(CN1CCCNCCCNCCC1)[*:2]].L.A.L.A.L.W.[CO[*:1]]}$$$$V2.0),–,1.2,196,85,80,Activity (Nucleic Acid [2]): Active; Activity (Nucleic Acid [6]): inactive; Activity (Nucleic Acid [7]): Active; Activity (Nucleic Acid [8]): 36 nm
COC(=O)[C@H](Cc1ccc(O)cc1)NC(=O)[C@H](CC(C)C)NC(=O)[C@H](C)NC(=O)[C@H](CC(C)C)NC(=O)[C@H](C)NC(=O)[C@H](CC(C)C)NC(=O)CN1CCCNCCCNCCC1 (HELM PEPTIDE1{[O=C(CN1CCCNCCCNCCC1)[*:2]].L.A.L.A.L.Y.[CO[*:1]]}$$$$V2.0),inactive,–,–,–,–,–
COC(=O)[C@H](C)NC(=O)[C@H](CC(C)C)NC(=O)[C@H](C)NC(=O)[C@H](CC(C)C)NC(=O)[C@H](C)NC(=O)[C@H](CC(C)C)NC(=O)CN1CCCNCCCNCCC1 (HELM PEPTIDE1{[O=C(CN1CCCNCCCNCCC1)[*:2]].L.A.L.A.L.A.[CO[*:1]]}$$$$V2.0),inactive,–,–,–,–,–
COC(=O)[C@H](CC(C)C)NC(=O)[C@H](CC(C)C)NC(=O)[C@H](C)NC(=O)[C@H](CC(C)C)NC(=O)[C@H](C)NC(=O)[C@H](CC(C)C)NC(=O)CN1CCCNCCCNCCC1 (HELM PEPTIDE1{[O=C(CN1CCCNCCCNCCC1)[*:2]].L.A.L.A.L.L.[CO[*:1]]}$$$$V2.0),–,1.9,174,97,96,Activity (Nucleic Acid [10]): inactive; Activity (Nucleic Acid [11]): Active; Activity (Nucleic Acid [12]): 30 nm; Activity (Nucleic Acid [13]): Active

# Second part, led by results:
Activity (Nucleic Acid [1]),Kapp (Nucleic Acid [4]) [×10⁵ /M],Activity (Nucleic Acid [9]) [nm],Compound,"viability at 24 h, 250 µM [3] [%]","viability at 24 h, 250 µM [5] [%]",other results
inactive,–,–,COC(=O)CNC(=O)[C@H](CC(C)C)NC(=O)[C@H](C)NC(=O)[C@H](CC(C)C)NC(=O)[C@H](C)NC(=O)[C@H](CC(C)C)NC(=O)CN1CCCNCCCNCCC1 (HELM PEPTIDE1{[O=C(CN1CCCNCCCNCCC1)[*:2]].L.A.L.A.L.G.[CO[*:1]]}$$$$V2.0),–,–,–
–,1.4,208,COC(=O)[C@H](Cc1ccccc1)NC(=O)[C@H](CC(C)C)NC(=O)[C@H](C)NC(=O)[C@H](CC(C)C)NC(=O)[C@H](C)NC(=O)[C@H](CC(C)C)NC(=O)CN1CCCNCCCNCCC1 (HELM PEPTIDE1{[O=C(CN1CCCNCCCNCCC1)[*:2]].L.A.L.A.L.F.[CO[*:1]]}$$$$V2.0),83,78,Activity (Nucleic Acid [10]): inactive; Activity (Nucleic Acid [2]): Active; Activity (Nucleic Acid [7]): Active; Activity (Nucleic Acid [8]): 20 nm
inactive,–,–,COC(=O)[C@H](CO)NC(=O)[C@H](CC(C)C)NC(=O)[C@H](C)NC(=O)[C@H](CC(C)C)NC(=O)[C@H](C)NC(=O)[C@H](CC(C)C)NC(=O)CN1CCCNCCCNCCC1 (HELM PEPTIDE1{[O=C(CN1CCCNCCCNCCC1)[*:2]].L.A.L.A.L.S.[CO[*:1]]}$$$$V2.0),–,–,–
